We go through seven molecules from ChEMBL document CHEMBL3120131, “Lipoxygenase inhibitors derived from marine macroalgae” (Bioorg Med Chem Lett, 2014).

For experiment [1], the target named is T1, Seed linoleate 9S-lipoxygenase (Glycine max) (UniProt P24095).
T1 sequence (whole entry): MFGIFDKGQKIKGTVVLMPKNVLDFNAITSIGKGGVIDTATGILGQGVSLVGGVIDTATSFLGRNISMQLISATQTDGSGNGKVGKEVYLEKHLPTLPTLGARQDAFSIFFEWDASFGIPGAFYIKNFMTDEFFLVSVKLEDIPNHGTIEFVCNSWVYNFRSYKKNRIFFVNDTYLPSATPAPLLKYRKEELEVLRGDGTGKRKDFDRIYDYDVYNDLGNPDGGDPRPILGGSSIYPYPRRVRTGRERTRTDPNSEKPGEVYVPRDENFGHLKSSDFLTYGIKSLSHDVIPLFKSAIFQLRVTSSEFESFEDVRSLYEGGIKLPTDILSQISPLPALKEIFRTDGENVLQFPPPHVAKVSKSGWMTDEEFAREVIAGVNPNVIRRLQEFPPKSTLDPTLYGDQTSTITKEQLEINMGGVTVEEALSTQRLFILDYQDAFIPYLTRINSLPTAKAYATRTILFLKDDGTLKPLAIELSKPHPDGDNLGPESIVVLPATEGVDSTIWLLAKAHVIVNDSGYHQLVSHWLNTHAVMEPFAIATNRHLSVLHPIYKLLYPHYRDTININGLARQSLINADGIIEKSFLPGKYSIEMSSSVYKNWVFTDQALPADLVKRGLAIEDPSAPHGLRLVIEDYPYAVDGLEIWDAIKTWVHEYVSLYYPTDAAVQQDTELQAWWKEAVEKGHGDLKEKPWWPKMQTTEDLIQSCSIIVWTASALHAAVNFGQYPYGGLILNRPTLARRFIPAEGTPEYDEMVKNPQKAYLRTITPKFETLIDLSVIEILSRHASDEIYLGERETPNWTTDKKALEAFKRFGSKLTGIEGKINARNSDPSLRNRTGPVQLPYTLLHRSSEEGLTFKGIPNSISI
In words: Inhibition of soybean lipoxygenase at 100 uM. The procedure, abridged: (§1)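 Soybean LOX (0.4 mg/mL stock in 100 mM borate, pH 9.0) and methanol-dissolved sample were pre-incubated 5 min at 27.5°C in 20 mM 3-dimethylaminobenzoic acid/borate pH 9.0. Argon-flushed substrate was added and the mixture held 5 min at 27.5°C. Stopped with MBTH–hemoglobin in phosphate pH 5.0; after 5 min, 1% SDS was added and A598 compared against control.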

Experiment [2] addresses T2, Seed linoleate 9S-lipoxygenase (Glycine max, UniProt P24095).
T2 sequence (P24095 whole entry): T1 sequence (whole entry)
In words: (§2) Inhibition of soybean lipoxygenase. The procedure, abridged: as §1

For experiment [3], the target named is T1, Seed linoleate 9S-lipoxygenase (Glycine max). The experiment is described as §2. The gist of the method:
as §1

For the molecule `C=Cc1c(C)c2cc3nc(c4c5[nH]c(cc6nc(cc1[nH]2)C(C)=C6CC)c(C)c5C(=O)[C@@H]4C(=O)OC)[C@@H](CCC(=O)OC/C=C(\C)CCC[C@H](C)CCC[C@H](C)CCCC(C)C)[C@@H]3C`, in experiment [1], the inhibition was found to be 37.6%. Same read-out and setting: under `C=Cc1c(C)c2cc3nc(c4c5[nH]c(cc6nc(cc1[nH]2)C(C)=C6CC)c(C)c5C(=O)[C@@H]4C(=O)OC)[C@@H](CCC(=O)O)[C@@H]3C` stands 6.5%.

Turning to `C=CCCC/C=C\C/C=C\C/C=C\C/C=C\C/C=C\CC`, in experiment [2], the IC50 is 5 µM. The inhibition result in experiment [3] is “Dose-dependent effect”. With `CC(Cc1ccc(O)c(O)c1)C(C)Cc1ccc(O)c(O)c1` (stereo not given) [NORDIHYDROGUAIARETIC ACID], in experiment [1], the inhibition was found to be 12.7%. The molecule further returned an IC50 in experiment [2] of 400 µM. `C=Cc1c(C)c2cc3nc(c4c5[nH]c(cc6nc(cc1[nH]2)C(C)=C6CC)c(C)c5C(=O)C4)[C@@H](CCC(=O)OC/C=C(\C)CCC[C@H](C)CCC[C@H](C)CCCC(C)C)[C@@H]3C`: in experiment [1], the inhibition is 29.4%. Take `C=CCCC/C=C\C/C=C\C/C=C\C/C=C\CCCCC`: it took 40 µM to reach half-maximal inhibition in experiment [2] (IC50). Moreover, in experiment [3], the inhibition entry was “Dose-dependent effect”.

As to `C=Cc1c(C)c2cc3nc(c4c5[nH]c(cc6nc(cc1[nH]2)C(C)=C6CC)c(C)c5C(=O)C4)[C@@H](CCC(=O)O)[C@@H]3C`, the inhibition in experiment [1] was 15%.
